Data published in paper PMC4267294 (RSC advances, 2014).

Assays:
[1] = Optical/chemical stability of fluorophores in 100% warm serum; type: in vitro ADME, bovine; conditions: 24 h
Procedure, shortened: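 Test fluorophores (10 mM DMSO stock, 100 μM working solution) were diluted into 100% FBS buffered with 50 mM HEPES, pH 7.4, and held at 37 °C. Optical stability was followed over time to 24 h by absorbance and fluorescence spectra, under 770 nm laser excitation at 10 mW.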

[2] = In vivo biodistribution and clearance in rodents after intravenous injection; design: species or system CD-1 mice and SD rats; conditions: rodent, 4 h post-injection
Procedure, shortened: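 Male CD-1 mice (≈25 g) and male Sprague-Dawley rats (≈250 g) were anaesthetised with ketamine 100 mg/kg plus xylazine 10 mg/kg i.p. They received test compound i.v. (mice 25 nmol, rats 100 nmol) and were imaged 4 h later on the FLARE NIR system (760 nm excitation, 11.0 mW/cm2; 810 ± 20 nm emission). Organ signal-to-background was calculated against surrounding muscle, with ≥3 animals per time point, mean ± s.d.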

[3] = Stability; type: in vitro ADME, bovine; conditions: fluorophore conjugated with a small molecule ligand, 24 h
[4] = 100% FBS supplemented with 50 mM HEPES, pH 7.4; conditions: fetal bovine, 37 °C, up to 24 h

serum stability [1] [%] | renal excretion [2] [%] | fragment found [4] | not cleaved [4] | Molecule | stable form maintained in warm serum [3] [%]
> 99 | > 80 |  |  | CC1(C)C(/C=C/C2=C(c3ccc(CCC(=O)O)cc3)C(=C/C=C3/N(CCC[N+](C)(C)C)c4ccc(S(=O)(=O)O)cc4C3(C)C)/CCC2)=[N+](CCC[N+](C)(C)C)c2ccc(S(=O)(=O)O)cc21 [ZW800-1C] | > 98
 |  | hydrolyzed form of cRGD-ZW800-1A, 24 h | >98%, 24 h | Cyclo(Arg-Gly-Asp-D-Tyr-Lys) | 
